How the values were obtained:
Human betaherpesvirus 5 [1] = test: Activity at HCMV US28 receptor assessed as receptor-mediated inositol phosphate response at 10 uM
Method in brief: (§1)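 Compounds were tested against ligand-independent (constitutive) US28-driven inositol phosphate production, measured as InsP accumulation. EC50 values (mean and interval) came from dose–response curves. Single-point data give percent inhibition of constitutive signaling at 10 µM compound. All runs were in triplicate and repeated at least three times.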

Human betaherpesvirus 5 [2] = test: Displacement of [125I]CCL5 from HCMV US28 receptor at 10 uM
Method in brief: (§2)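 Allosteric inhibition of chemokine binding to US28 was measured by ¹²⁵I-CCL5 radioligand binding. IC50 values (mean and interval) came from competition curves. Single-point data give percent inhibition of CCL5 binding at 10 µM compound. All runs were in triplicate and repeated at least three times.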

[3] = Displacement of [125I]CCL5 from HCMV US28 receptor; design: species or system Human betaherpesvirus 5; method in brief: as §2
[4] = Activity at HCMV US28 receptor assessed as receptor-mediated inositol phosphate response; design: species or system Human betaherpesvirus 5; method in brief: as §1

Work on `Clc1cccc(/C=C(\c2ccccc2)N2CCN(CCCCc3ccccc3)CC2)c1` yielded an Activity (Human betaherpesvirus 5 [1]) of 18% and an Activity (Human betaherpesvirus 5 [2]) of 47%.

With `CN1CCN(C2Cc3ccccc3Sc3ccc(Cl)cc32)CC1` (stereo not drawn) [CLOROTEPINE] the IC50 [3] was 4.9 µM and the EC50 [4] was 12.1 µM.

In the case of `CN1CCN(C2c3ccccc3CC2Cc2ccc(Cl)cc2Cl)CC1` (stereo not drawn), the IC50 [3] is reported as 8.1 µM and the EC50 [4] is reported as 12.1 µM.

For `CC(C)(C)c1ccc(C(OC(CN)c2ccccc2)c2ccccc2)cc1` (stereo not drawn), the IC50 [3] was 8.2 µM and the EC50 [4] was 8.4 µM.

In the case of `Clc1ccc(CC2Cc3ccccc3C2N2CCCCC2)c(Cl)c1` (stereo not drawn), the IC50 [3] is reported as 13.4 µM and the EC50 [4] is reported as 2.6 µM.

In the case of `CN1CCN(C2=Nc3cc(Cl)ccc3Nc3ccccc32)CC1`, the Activity (Human betaherpesvirus 5 [1]) is reported as 11% and the Activity (Human betaherpesvirus 5 [2]) is reported as 47%.

`OC1(c2ccc(Cl)cc2)CCN(CCCN2Cc3ccccc3CCc3ccccc32)CC1` gave an IC50 [3] of 0.7 µM and an EC50 [4] of 4.7 µM.

For `OC1(c2ccc(Cl)cc2)CCCN(CCCN2Cc3ccccc3CCc3ccccc32)C1` (stereo not drawn), the IC50 [3] was 0.9 µM and the EC50 [4] was 3.9 µM.

`CC(C)N1C2CCC1CC(OC1c3ccccc3C=Cc3ccccc31)C2` (stereo not drawn) showed an Activity (Human betaherpesvirus 5 [1]) of 3% and an Activity (Human betaherpesvirus 5 [2]) of 13%.

Molecule `N=C(N)NCCN1C2CCC1CC(OC1c3ccccc3CCc3ccccc31)C2` (stereo not drawn) has an Activity (Human betaherpesvirus 5 [1]) of 0% and an Activity (Human betaherpesvirus 5 [2]) of 34%.

For `O=C(CCN1CCN(CCO)CC1)N1Cc2ccccc2CCc2ccccc21`, the Activity (Human betaherpesvirus 5 [1]) was 0% and the IC50 [3] was > 100 µM.

In the case of `OC1(c2ccc(Cl)cc2)CCN(CCCC(c2ccc(F)cc2)c2ccc(F)cc2)CC1`, the IC50 [3] is reported as 3 µM and the EC50 [4] is reported as 5.2 µM.

Molecule `NC1c2ccccc2CC1Cc1ccc(Cl)cc1Cl` (stereo not drawn) has an IC50 [3] of 9.5 µM and an EC50 [4] of 11.1 µM.

With `CC(=O)Nc1ccc(CC2Cc3ccccc3C2N)cc1` (stereo not drawn) the IC50 [3] was > 100 µM and the EC50 [4] was > 100 µM.

For `NC1c2ccccc2CC1Cc1ccccc1` (stereo not drawn), the IC50 [3] was 80.6 µM and the EC50 [4] was > 100 µM.

In the case of `CN1CCN(C2=Nc3ccccc3Oc3ccc(Cl)cc32)CC1`, the Activity (Human betaherpesvirus 5 [1]) is reported as 0% and the Activity (Human betaherpesvirus 5 [2]) is reported as 13%.

In the case of `OC1(c2ccc(Cl)cc2)CCN(CCCN(Cc2ccccc2)c2ccc(Cl)cc2)CC1`, the IC50 [3] is reported as 1.8 µM and the EC50 [4] is reported as 5 µM.

For `OC1(c2ccc(Cl)cc2)CCN(CCOC(c2ccccc2)c2ccccc2)CC1`, the IC50 [3] was 2.1 µM and the EC50 [4] was 3.5 µM.

Molecule `CC(Cc1ccccc1)NCCC1c2ccccc2-c2ccccc21` (stereo not drawn) has an IC50 [3] of 5.2 µM and an EC50 [4] of 10.9 µM.

In the case of `NC1c2ccccc2CCC1Cc1ccc(Cl)cc1Cl` (stereo not drawn), the IC50 [3] is reported as 8.5 µM and the EC50 [4] is reported as 12.6 µM.

For `CN1CCN(C2=Nc3ccccc3Sc3ccc(Cl)cc32)CC1`, the Activity (Human betaherpesvirus 5 [1]) was 0% and the Activity (Human betaherpesvirus 5 [2]) was 28%.

Molecule `NCC1(c2ccc(Cl)cc2)CCN(CCCN2Cc3ccccc3CCc3ccccc32)CC1` has an IC50 [3] of 1.6 µM and an EC50 [4] of 7.6 µM.

For `OC1(c2ccc(Cl)cc2)CCN(CCCN(Cc2ccccc2)c2ccccc2)CC1`, the IC50 [3] was 4.1 µM and the EC50 [4] was 3 µM.

Work on `NCC(OC(c1ccccc1)c1ccc(Cl)cc1Cl)c1ccccc1` (stereo not drawn) yielded an IC50 [3] of 9.2 µM and an EC50 [4] of 10.2 µM.

With `Clc1ccc(C2=CCN(C3c4ccccc4CC3Cc3ccc(Cl)cc3Cl)CC2)cc1` (stereo not drawn) the IC50 [3] was > 100 µM and the EC50 [4] was > 100 µM.

For `COc1ccc(CC2Cc3ccccc3C2N)c(OC)c1` (stereo not drawn), the IC50 [3] was > 100 µM and the EC50 [4] was > 100 µM.

In the case of `CC(Cc1ccccc1)NCC=C1c2ccccc2-c2ccccc21` (stereo not drawn), the Activity (Human betaherpesvirus 5 [1]) is reported as 42% and the IC50 [3] is reported as 7 µM.

Molecule `CCN1C2CCC1CC(OC1c3ccccc3CCc3ccccc31)C2` (stereo not drawn) has an Activity (Human betaherpesvirus 5 [1]) of 0% and an Activity (Human betaherpesvirus 5 [2]) of 7%.

With `OCCN1CCN(CCCN2Cc3ccccc3CCc3ccccc32)CC1` the IC50 [3] was 1.6 µM.

Molecule `CCCN1C2CCC1CC(OC1c3ccccc3C=Cc3ccccc31)C2` (stereo not drawn) has an Activity (Human betaherpesvirus 5 [1]) of 0% and an Activity (Human betaherpesvirus 5 [2]) of 18%.

`NC(CCc1ccccc1)c1ccc(Cl)c(Cl)c1` (stereo not drawn) showed an Activity (Human betaherpesvirus 5 [1]) of 34% and an Activity (Human betaherpesvirus 5 [2]) of 5%.

With `CC(Cc1ccccc1)NCCC1c2ccccc2CCc2ccccc21` (stereo not drawn) the IC50 [3] was 3.7 µM and the EC50 [4] was 5.2 µM.

With `CN1CCN(C2=Nc3cc(Cl)ccc3Oc3ccccc32)CC1` the Activity (Human betaherpesvirus 5 [1]) was 22% and the Activity (Human betaherpesvirus 5 [2]) was 19%.

`NC(CCc1ccc(Cl)c(Cl)c1)c1ccc(Cl)c(Cl)c1` (stereo not drawn) gave an IC50 [3] of 7.5 µM and an EC50 [4] of 11.7 µM.

`NC1c2ccccc2CCCC1Cc1ccc(Cl)cc1Cl` (stereo not drawn) showed an Activity (Human betaherpesvirus 5 [1]) of 26% and an IC50 [3] of 11.8 µM.

In the case of `COc1ccccc1CC1Cc2ccccc2C1N` (stereo not drawn), the IC50 [3] is reported as 37.3 µM and the EC50 [4] is reported as 42.7 µM.

In the case of `CCCCCCCCN1C2CCC1CC(OC1c3ccccc3CCc3ccccc31)C2` (stereo not drawn), the IC50 [3] is reported as 5.6 µM and the EC50 [4] is reported as 4.9 µM.

With `c1ccc(CN2C3CCC2CC(OC2c4ccccc4CCc4ccccc42)C3)cc1` (stereo not drawn) the IC50 [3] was 10.5 µM and the EC50 [4] was 8.8 µM.

In the case of `C1=Cc2ccccc2C(OC2CC3CCC(C2)N3C2CCCCC2)c2ccccc21` (stereo not drawn), the IC50 [3] is reported as 8.3 µM and the EC50 [4] is reported as 5.8 µM.

In the case of `CSc1ccc2c(c1)C(OCCN1CCC(O)(c3ccc(Cl)cc3)CC1)Cc1ccccc1S2` (stereo not drawn), the IC50 [3] is reported as 12.4 µM and the EC50 [4] is reported as 7.1 µM.

`COc1ccc(CC2Cc3ccccc3C2N)cc1C` (stereo not drawn) gave an IC50 [3] of 59.7 µM and an EC50 [4] of 16.4 µM.

`CSc1ccc2c(c1)C(N1CCN(C)CC1)Cc1ccccc1S2` (stereo not drawn) [METITEPINE] showed an IC50 [3] of 0.41 µM and an EC50 [4] of 7.6 µM.

`CN1[C@@H]2CC[C@H]1C[C@@H](OC1c3ccccc3CCc3ccccc31)C2` showed an Activity (Human betaherpesvirus 5 [1]) of 0% and an Activity (Human betaherpesvirus 5 [2]) of 15%.

`OCCCCN1CCN(/C(=C/c2cccc(Cl)c2)c2ccccc2)CC1` gave an Activity (Human betaherpesvirus 5 [1]) of 0% and an Activity (Human betaherpesvirus 5 [2]) of 13%.

In the case of `CC(Cc1ccc(Cl)cc1)NCCC1=C2C=CC=CC2Sc2ccccc21` (stereo not drawn), the Activity (Human betaherpesvirus 5 [1]) is reported as 21% and the IC50 [3] is reported as 2.6 µM.

With `CCc1ccccc1C1(OCCN(C)Cc2cccc(C)c2)CCCCC1C` (stereo not drawn) the Activity (Human betaherpesvirus 5 [1]) was 10% and the IC50 [3] was 12.9 µM.

With `CCCCN1CCN(C2=Nc3cc(Cl)ccc3Nc3ccccc32)CC1` the Activity (Human betaherpesvirus 5 [1]) was 19% and the IC50 [3] was 4.7 µM.

`Cc1ccc(CC2Cc3ccccc3C2N)c(C)c1` (stereo not drawn) showed an IC50 [3] of 17.7 µM and an EC50 [4] of 13.7 µM.

With `Clc1ccc(CC2Cc3ccccc3C2N2CCN(c3ccccc3)CC2)c(Cl)c1` (stereo not drawn) the IC50 [3] was > 100 µM and the EC50 [4] was > 100 µM.

For `OC1(c2ccc(Cl)cc2)CCN(C2c3ccccc3CC2Cc2ccc(Cl)cc2Cl)CC1` (stereo not drawn), the IC50 [3] was 11 µM and the EC50 [4] was 6 µM.

In the case of `Clc1ccc(CC2Cc3ccccc3C2NCc2ccccc2)c(Cl)c1` (stereo not drawn), the IC50 [3] is reported as > 100 µM and the EC50 [4] is reported as > 100 µM.

Molecule `CN1CCN(CCCN2Cc3ccccc3CCc3ccccc32)CC1` has an Activity (Human betaherpesvirus 5 [1]) of 3% and an IC50 [3] of 4.9 µM.

For `CN1CCN(/C(=C/c2cccc(Cl)c2)c2ccccc2)CC1`, the Activity (Human betaherpesvirus 5 [1]) was 20% and the Activity (Human betaherpesvirus 5 [2]) was 13%.

In the case of `CN1CCN(C2=Nc3cc(Cl)ccc3Sc3ccccc32)CC1`, the Activity (Human betaherpesvirus 5 [1]) is reported as 0% and the Activity (Human betaherpesvirus 5 [2]) is reported as 47%.

`N#CC(CCCN1CCC(O)(c2ccc(Cl)cc2)CC1)(c1ccccc1)c1ccccc1` [BERLEX COMPOUND] showed an IC50 [3] of 4.9 µM and an EC50 [4] of 6.3 µM.

With `OC1(c2ccc(Cl)cc2)CCN(CCOC(c2ccccc2)c2ccc(F)cc2)CC1` (stereo not drawn) the IC50 [3] was 2.3 µM and the EC50 [4] was 4.6 µM.

With `COc1ccc(CC2Cc3ccccc3C2N)cc1` (stereo not drawn) the IC50 [3] was > 100 µM and the EC50 [4] was > 100 µM.

Work on `C=C[C@H]1CN2CC[C@@H]1C[C@H]2C(OC(=O)c1ccc(C)cc1)c1ccnc2ccccc12` (stereo partly drawn) yielded an IC50 [3] of 0.3 µM.

Work on `N/C(CCN1C2CCC1CC(OC1c3ccccc3CCc3ccccc31)C2)=N\O` (stereo not drawn) yielded an Activity (Human betaherpesvirus 5 [1]) of 0% and an Activity (Human betaherpesvirus 5 [2]) of 0%.

For `c1ccc(CCN2C3CCC2CC(OC2c4ccccc4CCc4ccccc42)C3)cc1` (stereo not drawn), the IC50 [3] was 11.9 µM and the EC50 [4] was 4.3 µM.

`OC1(c2ccc(Cl)cc2)CCN(CCCN(Cc2ccc(Cl)cc2)c2ccccc2)CC1` showed an IC50 [3] of 5.7 µM and an EC50 [4] of 5.5 µM.

With `CN1CCN(CCC(=O)N2Cc3ccccc3CCc3ccccc32)CC1` the Activity (Human betaherpesvirus 5 [1]) was 0% and the IC50 [3] was > 100 µM.

In the case of `CCN1CCN(C2=Nc3cc(Cl)ccc3Oc3ccccc32)CC1`, the Activity (Human betaherpesvirus 5 [1]) is reported as 0% and the Activity (Human betaherpesvirus 5 [2]) is reported as 38%.

Molecule `CCN1CCN(C2=Nc3cc(Cl)ccc3Nc3ccccc32)CC1` has an Activity (Human betaherpesvirus 5 [1]) of 16% and an IC50 [3] of 3.8 µM.

In the case of `CC(Cc1cccc(C(F)(F)F)c1)NCCc1c2ccccc2nc2ccccc12` (stereo not drawn), the Activity (Human betaherpesvirus 5 [1]) is reported as 34% and the IC50 [3] is reported as 5.5 µM.

In the case of `CC(Cc1ccccc1)NCC=C1c2ccccc2CCc2ccccc21` (stereo not drawn), the Activity (Human betaherpesvirus 5 [1]) is reported as 39% and the IC50 [3] is reported as 4.2 µM.

Work on `CCN1CCC[C@H]1CNC(=O)c1c(OC)ccc(I)c1O` [IOLOPRIDE] yielded an IC50 [3] of 0.3 µM.

`CC(Cc1cccc(C(F)(F)F)c1)NCC=C(c1ccc(F)cc1)c1ccc(F)cc1` (stereo not drawn) gave an Activity (Human betaherpesvirus 5 [1]) of 38% and an Activity (Human betaherpesvirus 5 [2]) of 39%.

From ChEMBL document CHEMBL1158527, “Identification of novel allosteric nonpeptidergic inhibitors of the human cytomegalovirus-encoded chemokine receptor US28” (Bioorg Med Chem, 2010)
